A selection: hits, their analogues and other compounds. The true share with any hit is near 1.5%.
697 NFkB inh: inhibitors of PMA/ionomycin-induced NF-kB reporter, 697 cells, primary screen, B-cell NF-kB inhibitor project, cell-based, luminescence, uHTS; inhibition, % at 4 µM; actives 0.33% (n = 330,000); 697 B-cell NF-kB luciferase reporter, 16 h; AID 435022, 2010; in the data active = inhibition above about 35%
Jurkat NFkB inh: inhibitors of induced NF-kB luciferase reporter, primary screen, TCR NF-kB activation inhibitor project, cell-based, luminescence, uHTS; Jurkat, PMA/ionomycin-induced NF-kB luciferase reporter; actives 0.53% (n = 330,000); AID 435003, 2010; inhibition, % at 4 µM; in the data active = inhibition above about 50%
JMJD2C inh: inhibitors of GASC-1 histone demethylase, primary screen, biochemical, fluorescence, DELFIA europium; Lysine-specific demethylase 4C (Homo sapiens), Q9H3R0; GST-JMJD2C(1-420) H3K9me3 demethylation; inhibition, % at 2.35 µM; actives 0.069% (n = 330,000);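 active = more than half of a compound's replicate wells show inhibition beyond 50%, single wells judged on their own value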;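 also: signal counts dimethyl H3K9 product captured on neutravidin plate; 0% = median of DMSO wells and 100% = 0.3 times that DMSO median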
Target sequence (Q9H3R0 1-420 limits assumed): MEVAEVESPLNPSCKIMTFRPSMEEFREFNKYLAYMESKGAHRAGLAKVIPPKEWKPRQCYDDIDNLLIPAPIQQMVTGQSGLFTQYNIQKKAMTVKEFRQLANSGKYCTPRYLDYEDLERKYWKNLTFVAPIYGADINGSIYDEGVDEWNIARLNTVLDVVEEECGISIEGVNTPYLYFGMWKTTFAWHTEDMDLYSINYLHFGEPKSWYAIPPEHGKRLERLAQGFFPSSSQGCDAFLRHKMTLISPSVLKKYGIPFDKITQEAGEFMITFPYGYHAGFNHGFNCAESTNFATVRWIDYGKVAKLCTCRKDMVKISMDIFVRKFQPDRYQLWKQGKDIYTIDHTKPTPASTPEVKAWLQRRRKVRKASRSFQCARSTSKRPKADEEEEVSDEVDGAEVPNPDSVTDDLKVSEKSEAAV
GalR3 antagonist: GalR3 antagonists in HEK293 cells, primary screen, cell-based, fluorescence readout; Galanin receptor type 3 (Homo sapiens), O60755; HEK293 GalR3-CNG cAMP membrane potential fluorescence; galR3 body fused to GalR1 C-terminus; inhibition, % at 3 µM; actives 0.44% (n = 360,000); AID 651719, 2012;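 active = inhibition above the screen-wide average plus 3 SD, cut at about 13% in these data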;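 also: forskolin and galanin both at EC90 stimulate the cells; cAMP rise reported by CNG channel membrane potential dye signal; 0% = forskolin plus galanin with DMSO and 100% = forskolin alone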
Target sequence (O60755 1-299 limits assumed): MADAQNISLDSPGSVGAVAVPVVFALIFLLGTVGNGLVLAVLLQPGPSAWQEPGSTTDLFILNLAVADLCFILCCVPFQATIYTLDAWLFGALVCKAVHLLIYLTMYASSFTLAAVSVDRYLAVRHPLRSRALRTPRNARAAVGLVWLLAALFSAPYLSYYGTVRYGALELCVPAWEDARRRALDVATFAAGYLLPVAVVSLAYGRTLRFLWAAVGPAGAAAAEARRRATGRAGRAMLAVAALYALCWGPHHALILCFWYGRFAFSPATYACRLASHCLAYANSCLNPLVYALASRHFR
NR2E3 ag-1: inhibitors of NR2E3-RetCOR corepressor binding, primary screen, NR2E3 agonist project, biochemical, TR-FRET, GST-NR2E3, biotin-RetCOR. 1536-well. actives 0.12% (n = 320,000). Photoreceptor-specific nuclear receptor (Homo sapiens), Q9Y5X4. inhibition of corepressor binding, % at 4.78 µM;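 active = percent inhibition above the cutoff of mean plus 3 SD of all tested compounds, set per screening campaign, cut at about 20% in these data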;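 also: 0% = DMSO wells and 100% = biotin wells as full block of FRET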
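Test system: GST-NR2E3 and biotin-RetCOR proteins | Quantity: 1.35 nM GST-tagged NR2E3 final | Medium: Tris pH 7.5 | Also added: 7 nM biotin-RetCOR | Dosing: Compound at 4.8 µM, single dose | Timing: 5 h at 4 °C | Detection: Time-resolved FRET | Read-out basis: Percent inhibition | Benchmarks: Biotin wells as high control, 0.6% DMSO wells as low control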
NR2E3 ag-2: NR2E3 agonists in two-hybrid cells, primary screen, cell-based, luminescence, CHO-S, Gal4-NCOR/VP16-NR2E3; luciferase; actives 0.35% (n = 360,000); inhibition of corepressor binding, % at 3.98 µM;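 active = inhibition above the mean of all tested compounds plus 3 SD, cut at about 70% in these data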;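 also: 0% = DMSO with NR2E3 transfected cells and 100% = cells lacking NR2E3 construct; higher means lower luciferase signal from less NR2E3 corepressor binding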
NR2E3 ag conf: NR2E3 agonist confirmation in cells, cell-based, luminescence, CHO-S two-hybrid; shares compounds with NR2E3 ag-2; CHO-S mammalian two-hybrid NR2E3-NCOR, luciferase luminescence; inhibition, % at 3.98 µM; actives 51% (n = 2,300);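 active = average inhibition above a cutoff equal to the mean inhibition of all tested compounds plus one SD, cut at about 70% in these data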;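 also: 0% = DMSO in NR2E3 cells and 100% = DMSO in cells lacking NR2E3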
GAL4-VP16 luc: GAL4-VP16 reporter modulators, confirmation, counter-screen for NR2E3 agonist project, cell-based, luminescence, CHO-S, high throughput; AID 624379, 2012; shares compounds with NR2E3 ag-2; inhibition, % at 3.98 µM; actives 29% (n = 2,300); CHO-S GAL4-VP16 luciferase reporter;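 active = mean inhibition above a cutoff equal to the average over all tested compounds plus one standard deviation, cut at about 70% in these data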;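 also: luciferase from a UAS reporter driven by GAL4-VP16 transactivation; 0% = DMSO with VP16-transfected cells and 100% = DMSO with cells lacking VP16; higher means less reporter light so more repression of VP16 activity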
An asterisk follows results filed as active; nt = not tested or not shown.

SMILES | 697 NFkB inh | Jurkat NFkB inh | JMJD2C inh | GalR3 antagonist | NR2E3 ag-1 | NR2E3 ag-2 | NR2E3 ag conf | GAL4-VP16 luc
COc1ccc(NC(=O)Nc2cccc3c2O[C@H](CN(C)C(=O)Nc2c(C)noc2C)[C@@H](C)CN([C@H](C)CO)C3=O)cc1 | 19.7 | -2.2 | nt | -2.9 | nt | -6.0 | nt | nt
NNC(=S)NCCc1ccccc1 | 0.2 | -9.9 | -23.7 | -5.1 | -3.5 | 66.1 | -2.1 | -7.3
O=C(NCCCSc1ccccc1)c1cc(Cl)ccc1O | 11.3 | -4.3 | 13.0 | -4.2 | nt | 77.5* | 98.8* | 87.3*
CCc1nc2ccc(C(=O)N(C)C(C)C)cn2c1N(CC)Cc1cccc(Br)c1 | nt | nt | nt | -9.0 | nt | 72.2* | 69.2 | -9.8
COC(=O)C1=C(C)N(c2cc(C)cc(C)c2)/C(=C/c2ccc(O)cc2)C1=O | -9.2 | 6.7 | -5.1 | -6.7 | -0.4 | 13.0 | nt | nt
CCC1(O)C(=O)OCc2c1cc1n(c2=O)Cc2cc3cc(O)ccc3nc2-1 (configuration not stated) | nt | nt | nt | -3.8 | nt | 63.3 | 89.8* | 26.7
CN(c1ccccc1)S(=O)(=O)c1ccc(Cl)c(C(=O)Nc2ccncc2)c1 | -32.2 | 1.8 | 0.8 | -4.2 | -1.6 | 76.4* | 69.2 | 56.4
COc1ccccc1NC(=S)N(Cc1ccco1)Cc1cc2cccc(C)c2[nH]c1=O | 2.2 | 1.4 | -1.6 | -3.1 | 2.9 | -1.7 | nt | nt
COc1cccc(CN(C)C(=O)c2cc(COc3ccc(-n4cncn4)cc3)on2)c1 | -13.5 | 11.7 | -34.6 | -1.9 | 2.9 | 66.4 | 45.9 | 40.8
O=C(O)Cc1ccc(S(=O)(=O)Nc2ccccc2C(=O)O)cc1 | 8.7 | -1.2 | -5.0 | -3.3 | 0.2 | 4.5 | nt | nt
Cc1ccc(S(=O)(=O)N2[C@@H](c3cccc(Cl)c3)C(C(=O)O)=CC[C@H]2c2ccc(C(C)C)cc2)cc1 | 12.2 | 16.2 | -183.3 | -3.7 | 0.8 | 72.5* | 23.4 | 26.9
COc1cc2c(cc1OC)-c1cc(Nc3ccc(F)cc3)nc(=O)n1CC2 | 30.7 | 3.1 | 2.7 | 9.4 | -0.3 | 0.2 | nt | nt
CN(c1ccccc1)c1ccc(/C=C(/CCC(=O)O)c2nc3ccccc3s2)cc1[N+](=O)[O-] | nt | nt | nt | 3.3 | nt | 67.4 | 26.2 | 43.8
COc1ccc(/C(C)=N/NC(=S)NCCc2ccccc2)cc1 | -70.2 | -0.6 | -0.4 | -2.0 | 1.1 | 70.1 | 1.6 | 1.0
COc1ccc(N2CCN(S(=O)(=O)c3ccc4c(c3)NC(=O)CS4)CC2)cc1 | -29.6 | 6.8 | 17.4 | -6.1 | -1.5 | -5.4 | nt | nt
Cc1nc2ccccc2c(=O)n1/N=C/c1ccccc1 | -10.4 | -15.1 | 2.7 | -2.7 | -4.8 | -27.8 | nt | nt
O=[N+]([O-])c1cc(Cl)c(O)c2ncccc12 | -0.5 | 24.0 | nt | -8.4 | nt | 102.9* | 99.0* | 71.2*
Cc1cccc(-n2ncc3c(NCCCO)ncnc32)c1 | -106.4 | -98.1 | 8.0 | -3.7 | 10.5 | -72.7 | nt | nt
COc1ccc(S(=O)(=O)N2CCOC2CNC(=O)C(=O)NCc2ccc(F)cc2)cc1OC (configuration not stated) | -14.6 | 11.0 | 0.2 | 0.2 | 2.4 | 48.9 | 9.9 | 11.8
Clc1ccccc1-c1cnc2sc(NCc3ccc4c(c3)OCO4)nn12 | nt | nt | nt | -3.2 | nt | 56.8 | 36.9 | 42.2
CCOC(=O)C1CCCN1C(=O)C1(NC(C)=O)CCCC1 (configuration not stated) | nt | nt | nt | -6.2 | nt | -1.9 | nt | nt
COc1cc(CN(C)c2ncnc3sccc23)ccc1OC(F)F | -18.6 | -7.5 | 6.8 | -7.7 | 2.8 | 84.5* | 73.7* | 61.2
COc1ccccc1NC(=O)NC1CC(=O)N(c2ccc3c(c2)OCCO3)C1 (configuration not stated) | -2.9 | -16.2 | -1.6 | -1.6 | 0.1 | 22.4 | nt | nt
COc1ccc(CCNC(=O)/C=C/c2ccc3ccccc3n2)cc1OC | 13.0 | 19.7 | 59.9 | -9.1 | 3.4 | 48.4 | -8.6 | -14.6
O=c1oc2ccccc2c(Nc2cccc3ccccc23)c1[N+](=O)[O-] | -4.9 | 0.9 | -2.2 | 3.4 | -4.0 | 50.3 | 66.4 | 30.0
SMILES | 697 NFkB inh | Jurkat NFkB inh | JMJD2C inh | GalR3 antagonist | NR2E3 ag-1 | NR2E3 ag-2 | NR2E3 ag conf | GAL4-VP16 luc
CC1C/C(=N\NC(=S)NCc2ccccc2)CC(C)(C)C1 (configuration not stated) | -15.7 | 9.1 | 3.8 | -5.4 | -0.3 | 49.0 | -31.0 | -3.2
c1ccc(-c2nc(NCc3ccco3)c3ccccc3n2)nc1 | 11.4 | 7.1 | -0.9 | -5.5 | 0.2 | 83.0* | 10.8 | -1.9
CCC(Cc1ccccc1)NS(=O)(=O)c1ccc2c(c1)NC(=O)C(C)S2 (configuration not stated) | -26.0 | -4.9 | -0.1 | -8.1 | 3.9 | 49.2 | 62.0 | 50.2
Cc1ccc2nc(C(F)(F)F)c(C#N)c(N)c2c1 | -48.9 | 23.6 | 35.2 | -6.5 | 5.7 | 75.1* | 59.0 | 26.3
Cc1cn([C@@H](CCCCNC(=O)OC(C)(C)C)C(=O)NCCCCCCCCCCC(=O)N2CCN(C(=O)OC(C)(C)C)CC2)nn1 | -59.3 | 32.8 | 3.4 | nt | 3.4 | 56.4 | 74.1* | 63.6
COc1cc(/C=C2\CC/C(=C\c3cc(OC)c(O)c(OC)c3)C2=O)cc(OC)c1O | 9.2 | -1.0 | -9.9 | -0.5 | 7.2 | 77.2* | 96.4* | 67.4
CCOCCCNC(=O)CSCc1nc(-c2ccc(SC)cc2)oc1C | 22.9 | 3.9 | 0.5 | -6.1 | 2.1 | 81.0* | 81.1* | 80.7*
O=C(NCC(c1ccco1)N1CCCC1)c1cc2ccccc2s1 (configuration not stated) | -4.7 | -15.6 | -5.2 | -7.9 | 2.6 | -15.6 | nt | nt
CCOc1ccc(CC(=O)Nc2ccc(S(=O)(=O)N3CCCC3)cc2)cc1 | 1.6 | -1.9 | 1.8 | -1.2 | 2.0 | -14.3 | nt | nt

Screening data as filed in PubChem.
